In ChEMBL document CHEMBL1629712, “Design, synthesis and discovery of 5-hydroxyaurone derivatives as growth inhibitors against HUVEC and some cancer cell lines” (Eur J Med Chem, 2010):

Key:
[1] = Antiproliferative activity against human CCC-HPF1 cells after 96 hrs by MTT assay; type: cell-based
How it was run: (§1)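 MTT viability. Seeding was 1000 cells/well for HUVEC, 1500 for MCF-7 and CCC-HPF-1, and 2000 for A549. After 20 h attachment, compound or carrier was added from 2% DMSO/PBS stocks (final DMSO 0.1%), in triplicate per concentration.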

MCF7 = assay: Antiproliferative activity against human MCF7 cells after 96 hrs by MTT assay; conditions: MCF7, 96 h
A549 = assay: Antiproliferative activity against human A549 cells after 96 hrs by MTT assay; type: functional, cell-based; conditions: A549, 96 h; how it was run: as §1
[2] = Selectivity ratio of CC50 for human CCC-HPF1 cells to IC50 for HUVEC; type: ADME, cell-based; conditions: CCC-HPF1 cells versus HUVEC, read-out: Ratio CC50/IC50
HUVEC = assay: Antiangiogenic activity in HUVEC after 96 hrs by MTT assay; type: functional, cell-based; conditions: Homo sapiens; how it was run: as §1

| SMILES | CC50 at 96 h [1] [µM] | IC50 (MCF7) [µM] | IC50 (A549) [µM] | selectivity ratio [2] | IC50 (HUVEC) [µM] |
| --- | --- | --- | --- | --- | --- |
| CN(C)c1ccc(/C=C2\Oc3ccc(O)cc3C2=O)cc1 | 25.1 | 10.1 | 18.7 | 20 | 1.35 |
| CO[C@@H]1[C@H](OC(=O)/C=C/C=C/C=C/C=C/C(=O)O)CC[C@]2(CO2)[C@H]1[C@@]1(C)O[C@@H]1CC=C(C)C [FUMAGILLIN] |  | ≥ 50 | ≥ 50 |  | 0.0089 |
